Key:
[1] = target: T1, Diacylglycerol lipase-alpha (Homo sapiens, UniProt Q9Y4D2); assay: Inhibition of full length recombinant human DAGLalpha expressed in HEK293T cell membranes using PNP butyrate as substrate by colorimetric assay; set-up: species or system HEK-293T
T1 sequence (Q9Y4D2 whole entry): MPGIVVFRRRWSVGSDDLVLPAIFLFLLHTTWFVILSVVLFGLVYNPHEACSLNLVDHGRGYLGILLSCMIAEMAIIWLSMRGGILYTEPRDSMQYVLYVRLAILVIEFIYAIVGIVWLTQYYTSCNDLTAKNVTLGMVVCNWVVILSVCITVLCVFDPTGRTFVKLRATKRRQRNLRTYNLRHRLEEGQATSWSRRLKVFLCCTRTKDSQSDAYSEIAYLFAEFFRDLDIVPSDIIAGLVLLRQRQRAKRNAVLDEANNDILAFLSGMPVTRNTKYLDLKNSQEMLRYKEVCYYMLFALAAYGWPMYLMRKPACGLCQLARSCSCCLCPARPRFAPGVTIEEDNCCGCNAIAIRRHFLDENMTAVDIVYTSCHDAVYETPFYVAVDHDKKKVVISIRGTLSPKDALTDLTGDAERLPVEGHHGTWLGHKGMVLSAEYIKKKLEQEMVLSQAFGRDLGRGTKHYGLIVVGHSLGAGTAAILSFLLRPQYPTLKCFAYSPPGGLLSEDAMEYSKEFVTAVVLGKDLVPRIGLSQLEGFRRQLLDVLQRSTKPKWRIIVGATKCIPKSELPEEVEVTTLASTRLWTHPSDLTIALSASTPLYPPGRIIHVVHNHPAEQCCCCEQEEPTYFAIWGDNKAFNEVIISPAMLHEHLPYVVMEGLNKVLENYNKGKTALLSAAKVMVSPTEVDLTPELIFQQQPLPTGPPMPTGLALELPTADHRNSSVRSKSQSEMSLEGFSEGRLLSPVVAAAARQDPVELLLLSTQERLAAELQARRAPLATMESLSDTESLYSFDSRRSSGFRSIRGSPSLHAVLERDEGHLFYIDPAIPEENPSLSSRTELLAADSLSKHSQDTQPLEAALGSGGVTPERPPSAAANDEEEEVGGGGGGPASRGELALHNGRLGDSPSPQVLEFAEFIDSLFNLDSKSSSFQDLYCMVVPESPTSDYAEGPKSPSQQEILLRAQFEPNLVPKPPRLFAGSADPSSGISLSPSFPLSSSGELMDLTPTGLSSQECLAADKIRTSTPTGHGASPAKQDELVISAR
How it was run: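 Membranes from HEK293T cells transiently transfected with human DAGLα (PEI transfection, harvested at 72 h), used at 0.05 µg/µL final protein in 50 mM HEPES pH 7.2. Activity was read colorimetrically from para-nitrophenylbutyrate hydrolysis. n = 4, mean ± SEM.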

[2] = target: T2, Monoacylglycerol lipase ABHD6 (Homo sapiens, UniProt Q9BV23); assay: Inhibition of human ABHD6 using 2-AG as natural substrate by fluorescence based assay
T2 sequence (Q9BV23 whole entry): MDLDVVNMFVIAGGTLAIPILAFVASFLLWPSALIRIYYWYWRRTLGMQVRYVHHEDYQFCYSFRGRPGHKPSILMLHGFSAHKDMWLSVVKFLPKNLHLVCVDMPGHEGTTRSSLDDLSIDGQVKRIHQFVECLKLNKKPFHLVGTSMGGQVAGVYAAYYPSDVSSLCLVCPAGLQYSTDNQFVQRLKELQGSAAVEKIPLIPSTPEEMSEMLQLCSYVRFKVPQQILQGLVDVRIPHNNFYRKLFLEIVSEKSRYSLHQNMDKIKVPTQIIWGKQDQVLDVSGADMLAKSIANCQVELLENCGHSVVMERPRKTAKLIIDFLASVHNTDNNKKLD
How it was run: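 Coupled fluorescence assay: 2-AG hydrolysis detected via glycerol kinase, glycerol-3-phosphate oxidase and HRP (0.2 U/mL each), 0.125 mM ATP and 10 µM Amplifu Red. Conditions: 25 µM 2-AG, 0.5% acetonitrile, 5% DMSO, ABHD6 membrane protein 40 µg/mL final. n = 4.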

[3] = target: T3, Diacylglycerol lipase-alpha (Mus musculus) (UniProt Q6WQJ1); assay: (§1) Inhibition of MB064 probe binding to DAGLalpha in mouse brain membrane proteome preincubated for 30 mins followed by MB064 probe addition measured after 20 mins by gel-based competitive activity based protein profiling assay; assay type: cell membranes
T3 sequence (whole entry): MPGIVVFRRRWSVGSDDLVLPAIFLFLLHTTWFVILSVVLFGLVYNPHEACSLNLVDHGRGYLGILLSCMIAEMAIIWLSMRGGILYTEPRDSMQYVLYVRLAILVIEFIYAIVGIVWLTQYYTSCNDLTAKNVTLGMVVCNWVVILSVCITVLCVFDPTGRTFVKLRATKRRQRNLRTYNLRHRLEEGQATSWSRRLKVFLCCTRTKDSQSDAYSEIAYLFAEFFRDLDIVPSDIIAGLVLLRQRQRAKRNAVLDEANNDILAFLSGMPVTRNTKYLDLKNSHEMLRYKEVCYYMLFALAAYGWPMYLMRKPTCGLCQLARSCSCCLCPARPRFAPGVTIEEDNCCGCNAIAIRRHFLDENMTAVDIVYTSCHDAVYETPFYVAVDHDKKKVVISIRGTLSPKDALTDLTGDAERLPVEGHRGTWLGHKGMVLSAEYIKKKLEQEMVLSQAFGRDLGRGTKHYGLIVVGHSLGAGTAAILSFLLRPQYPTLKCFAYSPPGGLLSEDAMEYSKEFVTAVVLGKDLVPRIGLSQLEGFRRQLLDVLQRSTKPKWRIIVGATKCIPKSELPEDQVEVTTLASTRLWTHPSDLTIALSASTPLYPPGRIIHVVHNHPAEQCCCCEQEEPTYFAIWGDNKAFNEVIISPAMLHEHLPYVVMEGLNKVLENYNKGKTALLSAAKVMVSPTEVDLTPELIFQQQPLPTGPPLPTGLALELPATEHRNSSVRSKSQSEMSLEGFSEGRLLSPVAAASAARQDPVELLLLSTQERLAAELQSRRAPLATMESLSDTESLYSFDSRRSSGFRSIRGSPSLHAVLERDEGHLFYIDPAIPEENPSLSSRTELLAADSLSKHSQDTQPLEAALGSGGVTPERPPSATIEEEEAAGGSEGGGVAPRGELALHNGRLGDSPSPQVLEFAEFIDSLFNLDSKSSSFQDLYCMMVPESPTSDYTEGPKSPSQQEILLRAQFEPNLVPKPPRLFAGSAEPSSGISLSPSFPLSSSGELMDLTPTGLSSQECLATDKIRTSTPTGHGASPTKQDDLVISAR
How it was run: (§2)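 Mouse brain membrane proteome (2 mg/mL) preincubated with inhibitor or DMSO vehicle for 30 min at r.t., then labelled with MB064 at 250 nM final for 20 min at r.t. and quenched in Laemmli buffer. Fluorescent bands were quantified against vehicle set to 100%, and IC50 was taken from a variable-slope log(inhibitor) vs normalized response fit. n = 3.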

[4] = target: T4, Diacylglycerol lipase-alpha (Mus musculus, UniProt Q6WQJ1); assay: as §1; assay type: cell membranes; how it was run: as §2
T4 sequence (Q6WQJ1 whole entry): T3 sequence (whole entry)

[5] = target: T5, Monoacylglycerol lipase ABHD6 (Mus musculus, UniProt Q8R2Y0); assay: Inhibition of MB064 probe binding to ABHD6 in mouse brain membrane proteome preincubated for 30 mins followed by MB064 probe addition measured after 20 mins by gel-based competitive activity based protein profiling assay; assay type: cell membranes; how it was run: as §2
T5 sequence (Q8R2Y0 whole entry): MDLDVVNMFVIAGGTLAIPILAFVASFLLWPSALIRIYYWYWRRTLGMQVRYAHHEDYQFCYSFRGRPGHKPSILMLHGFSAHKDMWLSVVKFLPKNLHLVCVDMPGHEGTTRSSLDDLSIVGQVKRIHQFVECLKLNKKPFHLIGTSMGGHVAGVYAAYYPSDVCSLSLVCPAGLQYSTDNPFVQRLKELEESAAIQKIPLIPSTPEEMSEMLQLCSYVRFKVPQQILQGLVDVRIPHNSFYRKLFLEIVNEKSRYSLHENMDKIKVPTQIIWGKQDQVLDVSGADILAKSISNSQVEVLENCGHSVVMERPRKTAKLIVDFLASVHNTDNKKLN

Mus musculus = organism: Mus musculus; assay: Selectivity ratio of IC50 for ABHD6 in mouse brain membrane proteome to IC50 for DAGLalpha in mouse brain membrane proteome; assay type: cell membranes
How it was run: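 Ratio of DAGLα and ABHD6 […] values, both from competitive gel ABPP in mouse brain membrane proteome. Inhibitor was preincubated 30 min at r.t., then MB064 (250 nM final) was added for 20 min. Band intensities were normalized to vehicle and fitted with a variable-slope curve. n = 3.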

IC50 [1] [nM] | IC50 [2] [nM] | inhibition [3] | IC50 [4] [nM] | IC50 [5] [nM] | Ratio IC50 (Mus musculus) | SMILES
0.631 | 39.8 | Dose-dependent effect | 2 | 316 | 160 | O=C(N1C[C@H](OCC2CC2)CC[C@@H]1Cc1ccccc1)n1ncc(C(O)(c2ccc(F)cc2)c2ccc(F)cc2)n1
1 | 25.1 |  |  |  |  | O=C(N1CCCCC1Cc1ccccc1)n1ncc(C(O)(c2ccc(F)cc2)c2ccc(F)cc2)n1 (stereo not given)
6310 | 200 |  |  |  |  | O=C(N1C[C@@H](O)CC[C@@H]1Cc1ccccc1)n1ncc(C(O)(c2ccc(F)cc2)c2ccc(F)cc2)n1
7.94 | 126 | Dose-dependent effect | 79.4 | 398 | 5 | CO[C@H]1CC[C@H](Cc2ccccc2)N(C(=O)n2ncc(C(O)(c3ccc(F)cc3)c3ccc(F)cc3)n2)C1
20 | 158 |  |  |  |  | O=C(N1C[C@H](O)CC[C@@H]1Cc1ccccc1)n1ncc(C(O)(c2ccc(F)cc2)c2ccc(F)cc2)n1
0.794 | 50.1 | Dose-dependent effect | 2 | 50.1 | 25 | CO[C@@H]1CC[C@H](Cc2ccccc2)N(C(=O)n2ncc(C(O)(c3ccc(F)cc3)c3ccc(F)cc3)n2)C1
0.794 |  |  |  |  |  | O=C(N1CCCC[C@@H]1Cc1ccccc1)n1ncc(C(O)(c2ccc(F)cc2)c2ccc(F)cc2)n1
20 | 2510 | Dose-dependent effect | 79.4 | > 10000 | 145 | O=C(N1C[C@@H](OCC2CC2)CC[C@@H]1Cc1ccccc1)n1ncc(C(O)(c2ccc(F)cc2)c2ccc(F)cc2)n1

Second part, the compound before the results:

SMILES | IC50 [1] [nM] | IC50 [2] [nM] | inhibition [3] | IC50 [4] [nM] | IC50 [5] [nM] | Ratio IC50 (Mus musculus)
O=C(N1CCCCC1Cc1ccccc1)n1ncc(C2(O)CCCCC2)n1 (stereo not given) | 1580 | 3160 |  |  |  | 
CC(O)(c1ccccc1)c1cnn(C(=O)N2CCCCC2Cc2ccccc2)n1 (stereo not given) | 398 | 3160 |  |  |  | 
O=C(N1CCCCC1Cc1ccccc1)n1ncc(C(O)(C2CCCCC2)C2CCCCC2)n1 (stereo not given) | 100 | 7940 |  |  |  | 
O=C(N1CCCCC1COc1ccc(F)cc1)n1ncc(C(O)(c2ccccc2)c2ccccc2)n1 (stereo not given) | 6.31 | 251 |  |  |  | 
O=C(N1C[C@H](O)C=C[C@@H]1Cc1ccccc1)n1ncc(C(O)(c2ccc(F)cc2)c2ccc(F)cc2)n1 | 12.6 | 39.8 |  |  |  | 
COc1ccc(CC2CCCCN2C(=O)n2ncc(C(O)(c3ccc(F)cc3)c3ccc(F)cc3)n2)cc1 (stereo not given) | 5.01 | 251 |  |  |  | 
O=C(N1CCCCC1Cc1ccccc1)n1ncc(C(O)(c2ccccn2)c2ccccn2)n1 (stereo not given) | 158 | 3160 |  |  |  | 
O=C(N1CCCCC1COc1ccccc1)n1ncc(C(O)(c2ccc(F)cc2)c2ccc(F)cc2)n1 (stereo not given) | 5.01 | 200 |  |  |  | 
CC(C)(O)c1cnn(C(=O)N2CCCCC2Cc2ccccc2)n1 (stereo not given) | 5010 | > 10000 |  |  |  | 
O=C(N1CCCCC1COc1ccccc1)n1ncc(C(O)(c2ccccc2)c2ccccc2)n1 (stereo not given) | 7.94 | 158 |  |  |  | 
O=C(N1C[C@@H](O)C=C[C@@H]1Cc1ccccc1)n1ncc(C(O)(c2ccc(F)cc2)c2ccc(F)cc2)n1 | 20 | 251 |  |  |  | 
O=C(N1CCCCC1COc1ccc(F)cc1)n1ncc(C(O)(c2ccc(F)cc2)c2ccc(F)cc2)n1 (stereo not given) | 5.01 | 200 |  |  |  | 
CCC1CCCCN1C(=O)n1ncc(-c2ccc(-c3ccccc3)cc2)n1 (stereo not given) | 3980 |  |  |  |  | 
COC(c1ccc(F)cc1)(c1ccc(F)cc1)c1cnn(C(=O)N2CCCCC2Cc2ccccc2)n1 (stereo not given) | 12.6 | > 10000 |  |  |  | 
COc1cccc(CC2CCCCN2C(=O)n2ncc(C(O)(c3ccc(F)cc3)c3ccc(F)cc3)n2)c1 (stereo not given) | 3.16 | 158 |  |  |  | 

— ChEMBL document CHEMBL3877306, “Triazole Ureas Act as Diacylglycerol Lipase Inhibitors and Prevent Fasting-Induced Refeeding” (J Med Chem, 2017)
